The record followed here is ChEMBL document CHEMBL1122552, “Synthesis and biological evaluation of 6-amino-1H-pyrrolo[3,2-c]pyridin-4(5H)-one (3,7-dideazaguanine)” (1984).

In brackets after ≈: the same amount, converted by molar mass.

Test [1] relates to CHO. As to the kind of experiment: Ability to inhibit growth of CHO cells was determined. It counts as functional. Particulars: Cricetulus griseus. In outline: (§1)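 Clonogenic growth assay: log-phase cells trypsinized, diluted in McCoy's 5A with dialyzed fetal calf serum, about 200 cells per dish. Cells were grown at 0.5–3000 μM for 7 days at 37.5 °C in humidified CO2, then fixed in 10% formaldehyde and stained with 0.1% crystal violet. The minimum inhibitory concentration is the lowest tested concentration giving clones of fewer than 50 cells.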

Test [2] deals with Human alphaherpesvirus 2. As to the kind of experiment: The minimum inhibitory concentration required to reduce HSV-2 (G) induced cytopathogenicity in primary rabbit kidney cells by 50%. Format: functional. In outline:
(§2)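 Inhibition of virus-induced cytopathogenicity in primary rabbit kidney cells. The minimal inhibitory concentration (μg/mL) is the one reducing cytopathogenicity by 50%, scored when cytopathogenicity was complete in virus-infected untreated controls. Minimal cytotoxic concentration was taken as the one causing microscopically detectable change in cell morphology; 400 μg/mL was the highest concentration tested.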
In general terms: Cytopathic effects are the visible damage that an infection or toxin causes in cultured cells.

The test system of test [3] is AA6. As to the kind of experiment: Ability to inhibit growth of AA-6 cells (a mutant cell line resistant to 8-azaadenine and lacks […]) was determined. It counts as functional. The conditions noted are these: Cricetulus griseus. In outline: as §1
The nature of test [4]: Ability to inhibit growth of TG-1 cells (a mutant cell line resistant to 6-thioguanine and lacks hypoxanthine-guanine phosphoribosyltransferase) was determined.
The test system of test [5] is Human alphaherpesvirus 1. As to the kind of experiment: The minimum inhibitory concentration required to reduce HSV-1(KOS) induced cytopathogenicity in primary rabbit kidney cells by 50%. Format: functional. In outline:
as §2

For test [6], the system named is Mus musculus. As to the kind of experiment: Compound was evaluated for value at a dose of 50 mg/kg. Format: functional. In outline: (§3)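 Experiment 1: 10^6 P388 cells implanted ip in groups of 6 CDF1 mice, with 30 untreated controls. Therapy began 24 h later: saline solution given ip on days 1-5. Value is T/C, %, of median life span (days postimplant) against untreated controls.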

The subject of test [7] is Mus musculus. As to the kind of experiment: Effect on mice inoculated with P388 Lymphocytic leukemia, was studied. Compound dose is 50 mg/kg (Exp-1)Average animal body weight change of test group minus that of control animals. Format: functional. In outline: (§4)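 Experiment 1: P388 cells (10^6) implanted ip in CDF1 mice, 6 per group, 30 untreated controls. Dosing in saline, ip, on days 1-5, starting 24 h after implant. Reported value is the mean body weight change of the treated group minus that of the controls, in g.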

Test [8] deals with Mus musculus. As to the kind of experiment: Compound was evaluated for value at a dose of 100 mg/kg. Format: functional. In outline: as §3
Test [9] concerns Mus musculus. As to the kind of experiment: Effect on mice inoculated with P388 Lymphocytic leukemia, was studied. Compound dose is 100 mg/kg (Exp-1)Average animal body weight change of test group minus that of control animals. Format: functional. In outline: as §4
Test [10] relates to Mus musculus. As to the kind of experiment: Compound was evaluated for value at a dose of 400 mg/kg. It counts as functional. In outline:
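Experiment 2: 10^6 P388 cells implanted ip in groups of 6 BDF1 mice, with 30 untreated controls. Therapy began 24 h later: saline solution given ip on days 1-5. Value is T/C, %, of median life span (days postimplant) against untreated controls.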

The test system of test [11] is Coxsackievirus. As to the kind of experiment: The minimum inhibitory concentration required to reduce Coxsackie virus type B4 induced cytopathogenicity in primary rabbit kidney cells by 50%. It counts as functional.
Test [12] relates to Mus musculus. As to the kind of experiment: Compound was evaluated for value at a dose of 200 mg/kg. Format: functional. In outline:
as §3

Test [13] relates to Mus musculus. As to the kind of experiment: Compound was evaluated for median life span after tumor implantation at a dose of 100 mg/kg. Format: functional. In outline: (§5)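 P388 leukemia cells (10^6) implanted ip in groups of 6 CDF1 mice, with 30 untreated controls. Therapy began 24 h later: compound in saline given ip on days 1-5. Recorded median life span in days after implant, T/C %, and body-weight change of treated minus control animals.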

Test [14] has as its system Vesicular stomatitis virus. As to the kind of experiment: The minimum inhibitory concentration required to reduce VSV induced cytopathogenicity in primary rabbit kidney cells by 50%. Format: functional.
The subject of test [15] is Mus musculus. As to the kind of experiment: Effect on mice inoculated with P388 Lymphocytic leukemia, was studied. Compound dose is 400 mg/kg (Exp-1)Average animal body weight change of test group minus that of control animals. Format: functional.
Test [16] has as its system Mus musculus. As to the kind of experiment: Compound was evaluated for median life span after tumor implantation at a dose of 200 mg/kg. It counts as functional. In outline: as §5
In test [17] the test system is Mus musculus. As to the kind of experiment: Effect on mice inoculated with P388 Lymphocytic leukemia, was studied. Compound dose is 200 mg/kg (Exp-1)Average animal body weight change of test group minus that of control animals. It counts as functional. In outline:
as §4

The test system of test [18] is Mus musculus. As to the kind of experiment: Compound was evaluated for median life span after tumor implantation at a dose of 400 mg/kg. Format: functional. In outline:
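P388 leukemia cells (10^6) implanted ip in groups of 6 BDF1 mice, with 30 untreated controls. Therapy began 24 h later: compound in saline given ip on days 1-5. Recorded median life span in days after implant, T/C %, and body-weight change of treated minus control animals.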

The test system of test [19] is Mus musculus. As to the kind of experiment: Compound was evaluated for median life span after tumor implantation at a dose of 50 mg/kg. Format: functional. In outline:
as §5

Consider `Nc1cc2[nH]cnc2c(=O)[nH]1` [DEZAGUANINE], for which the MIC in [1] is 10 µM (≈ 1.5 µg/mL); in [2] it was 150 µg/mL (≈ 999 µM); in [3] it was 500 µM (≈ 75.1 µg/mL); in test [4] it was 1500 µM (≈ 225 µg/mL); in test [5], 4 µg/mL (≈ 26.6 µM).
Take `Nc1ncnc2c1ncn2C[C@H](O)CO` [(S)-DHPA]: the MIC in test [2] and in [5] was above 400 µg/mL each time.
Take `Nc1cc2[nH]ccc2c(O)n1`: the MIC in test [1] is 1000 µM (≈ 149 µg/mL); in test [2], above 400 µg/mL; in [3] it was 1000 µM (≈ 149 µg/mL); in [11] it was above 400 µg/mL; in test [14], above 400 µg/mL; in test [4], 1000 µM (≈ 149 µg/mL). In test [5], this compound had an MIC above 400 µg/mL. Also, the T/C (commonly the result in the treated group divided by that in the control group, in per cent) is on record as 108% in test [6], 113% in test [8], 126% in [10] and 114% in test [12]. Besides, the Activity in [7] is given as -0.2 g; in test [9], -0.6 g; in test [15], -0.7 g; in test [17] it was -1.6 g. The Median life span in test [13] came to 12.3 days; in [16] it was 12.4 days; in test [18], 16.3 days; in test [19] it was 11.7 days.
In the case of `NC(=O)c1ncn([C@@H]2O[C@H](CO)[C@@H](O)[C@H]2O)n1` [RIBAVIRIN], the MIC in test [2] and in [5] was above 400 µg/mL in each case.
